# Assays:
# [1] = Relative affinity for delta and mu receptors
# Summary of the method: (§1)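 Selectivity ratio = DADLE IC50 ratio (MVD) divided by morphine or EK IC50 ratio (GPI), with 100 nM antagonist. Where an IC50 ratio was below or near unity, a value of 1 was used.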
# [2] = target: Kappa-type opioid receptor (Cavia porcellus) (UniProt P41144); experiment: Inhibition of ethylketazocine binding to Opioid receptor kappa 1 of guinea pig ileal longitudinal muscle
# Summary of the method: (§2)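 Electrically stimulated smooth muscle: guinea pig ileal longitudinal muscle with morphine or ethylketazocine, mouse vas deferens with DADLE. Antagonist 100 nM incubated 15 min (30 min in footnoted cases) before agonist. IC50 ratio = agonist IC50 with antagonist divided by control IC50 in the same preparation; mean ± SEM, n shown.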
# [3] = Relative affinity for delta and kappa receptors; summary of the method: as §1
# [4] = target: Delta-type opioid receptor (Mus musculus) (UniProt P32300); experiment: Inhibition of DADLE binding to Opioid receptor delta 1 of mouse vas deferens; summary of the method: as §2
# [5] = target: Mu-type opioid receptor (Cavia porcellus) (UniProt P97266); experiment: Inhibition of morphine binding to Opioid receptor mu 1 of guinea pig ileal longitudinal muscle; summary of the method: as §2
# [6] = target: Delta-type opioid receptor (Mus musculus) (UniProt P32300); experiment: Antagonism of antinociceptive effect of DSLET against delta 2 opioid receptor in male ICR mice at a sc dose of 16 umol/kg; format: functional, organism-based
# Summary of the method: (§3)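 Male ICR mice, tail-flick antinociception. Antagonist given sc at the stated dose (µmol/kg), pretreatment timed so peak antagonism coincides with the agonist's peak antinociceptive response. Agonists: DPDPE (δ1), DSLET (δ2), morphine (µ), U50488 (κ). ED50 ratio = agonist ED50 with sc antagonist divided by control ED50, with 95% confidence limits.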
# [7] = target: Delta-type opioid receptor (Mus musculus) (UniProt P32300); experiment: Antagonism of antinociceptive effect of DSLET against delta 2 opioid receptor in male ICR mice at a sc dose of 5 umol/kg; format: functional, organism-based; summary of the method: as §3
# [8] = target: Delta-type opioid receptor (Mus musculus) (UniProt P32300); experiment: Antagonism of antinociceptive effect of DPDPE against delta 1 opioid receptor in male ICR mice at a sc dose of 5 umol/kg; format: functional, organism-based; summary of the method: as §3
# [9] = target: Kappa-type opioid receptor (Mus musculus) (UniProt P33534); experiment: Antagonism of antinociceptive effect of U-50,488 against kOpioid receptor kappa 1 in male ICR mice at a sc dose of 16 umol/kg; format: functional, organism-based; summary of the method: as §3
# [10] = target: Mu-type opioid receptor (Mus musculus) (UniProt P42866); experiment: Antagonism of antinociceptive effect of morphine against Opioid receptor mu 1 in male ICR mice at a sc dose of 16 umol/kg; format: functional, organism-based; summary of the method: as §3
# [11] = target: Kappa-type opioid receptor (Mus musculus) (UniProt P33534); experiment: Antagonism of antinociceptive effect of U-50,488 against kOpioid receptor kappa 1 in male ICR mice at a sc dose of 5 umol/kg; format: functional, organism-based; summary of the method: as §3
# [12] = target: Mu-type opioid receptor (Mus musculus) (UniProt P42866); experiment: Antagonism of antinociceptive effect of morphine against Opioid receptor mu 1 in male ICR mice at a sc dose of 5 umol/kg.; format: functional, organism-based; summary of the method: as §3
# [13] = target: Delta-type opioid receptor (Mus musculus) (UniProt P32300); experiment: Antagonism of antinociceptive effect of DPDPE against delta 1 opioid receptor in male ICR mice at a sc dose of 16 umol/kg; format: functional, organism-based; summary of the method: as §3
# [14] = target: Mu-type opioid receptor (Mus musculus) (UniProt P42866); experiment: Antagonism of antinociceptive effect of morphine against Opioid receptor mu 1 in male ICR mice at a sc dose of 5 umol/kg; format: functional, organism-based; summary of the method: as §3
# [15] = target: Kappa-type opioid receptor (Mus musculus) (UniProt P33534); experiment: Antagonism of antinociceptive effect of U-50,488 against Opioid receptor kappa 1 in male ICR mice at a sc dose of 5 umol/kg; format: functional, organism-based; summary of the method: as §3
# [16] = target: Kappa-type opioid receptor (Mus musculus) (UniProt P33534); experiment: Antagonism of antinociceptive effect of U-50,488 against Opioid receptor kappa 1 in male ICR mice at a sc dose of 16 umol/kg; format: functional, organism-based; summary of the method: as §3
# Chain of Kappa-type opioid receptor (Mus musculus) (P33534 whole entry): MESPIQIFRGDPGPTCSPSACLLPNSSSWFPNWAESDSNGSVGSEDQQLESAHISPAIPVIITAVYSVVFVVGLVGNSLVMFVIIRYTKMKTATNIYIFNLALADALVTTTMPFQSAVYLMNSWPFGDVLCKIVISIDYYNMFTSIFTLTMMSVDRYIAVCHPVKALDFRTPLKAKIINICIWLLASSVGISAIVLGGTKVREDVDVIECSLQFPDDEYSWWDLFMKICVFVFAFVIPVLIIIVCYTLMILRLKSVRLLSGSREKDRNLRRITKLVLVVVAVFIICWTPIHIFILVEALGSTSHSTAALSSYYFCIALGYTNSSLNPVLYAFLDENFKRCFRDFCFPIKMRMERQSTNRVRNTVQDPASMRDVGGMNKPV
# Chain of Mu-type opioid receptor (Cavia porcellus) (P97266 whole entry): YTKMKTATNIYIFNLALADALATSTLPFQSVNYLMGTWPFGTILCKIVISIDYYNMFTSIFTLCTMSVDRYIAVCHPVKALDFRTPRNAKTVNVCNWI
# Chain of Kappa-type opioid receptor (Cavia porcellus) (P41144 whole entry): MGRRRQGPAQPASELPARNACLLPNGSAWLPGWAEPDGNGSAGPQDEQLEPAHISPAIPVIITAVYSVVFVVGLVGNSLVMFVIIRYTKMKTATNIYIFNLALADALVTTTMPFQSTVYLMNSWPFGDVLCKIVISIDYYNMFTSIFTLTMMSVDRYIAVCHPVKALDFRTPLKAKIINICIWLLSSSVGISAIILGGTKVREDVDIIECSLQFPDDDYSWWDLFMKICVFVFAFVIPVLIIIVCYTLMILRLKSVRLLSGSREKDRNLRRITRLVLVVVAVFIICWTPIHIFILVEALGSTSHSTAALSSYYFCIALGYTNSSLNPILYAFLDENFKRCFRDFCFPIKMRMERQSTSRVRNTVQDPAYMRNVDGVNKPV
# Chain of Delta-type opioid receptor (Mus musculus) (P32300 whole entry): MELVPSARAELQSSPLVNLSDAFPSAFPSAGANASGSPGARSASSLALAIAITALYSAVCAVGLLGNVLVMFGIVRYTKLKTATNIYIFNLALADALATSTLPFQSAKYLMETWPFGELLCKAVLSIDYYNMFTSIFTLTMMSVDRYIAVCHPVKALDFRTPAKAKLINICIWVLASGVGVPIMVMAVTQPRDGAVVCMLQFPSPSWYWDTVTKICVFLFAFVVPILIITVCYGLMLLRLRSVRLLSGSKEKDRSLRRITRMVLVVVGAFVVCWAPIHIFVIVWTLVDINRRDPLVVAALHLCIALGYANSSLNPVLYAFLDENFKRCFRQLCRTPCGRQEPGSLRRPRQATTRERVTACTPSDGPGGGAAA
# Chain of Mu-type opioid receptor (Mus musculus) (P42866 whole entry): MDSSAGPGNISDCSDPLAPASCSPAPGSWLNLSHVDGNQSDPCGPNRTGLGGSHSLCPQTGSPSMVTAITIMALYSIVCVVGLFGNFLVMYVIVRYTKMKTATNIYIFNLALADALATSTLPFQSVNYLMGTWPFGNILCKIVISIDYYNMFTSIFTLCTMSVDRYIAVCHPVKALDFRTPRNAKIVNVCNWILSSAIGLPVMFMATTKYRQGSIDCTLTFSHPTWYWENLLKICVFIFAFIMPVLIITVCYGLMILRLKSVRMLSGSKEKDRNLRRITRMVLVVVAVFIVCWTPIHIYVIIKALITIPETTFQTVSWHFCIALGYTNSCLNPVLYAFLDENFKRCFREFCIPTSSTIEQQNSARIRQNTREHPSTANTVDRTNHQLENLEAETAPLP
structure (smiles),measurement,setting,value
COC(=O)c1ccc(/C=C2/C[C@@]3(O)C4Cc5ccc(O)c6c5C3(CCN4CC3CC3)[C@@H](O6)C2=O)cc1 (stereo not given in full),Selectivity ratio,[1],3.8
same,IC50 ratio,[2],0.62
same,Selectivity ratio,[3],14.6
same,IC50 ratio,[4],14.6
same,IC50 ratio,[5],3.81
COc1ccccc1/C=C1/C[C@@]2(O)C3Cc4ccc(O)c5c4C2(CCN3CC2CC2)[C@@H](O5)C1=O (stereo not given in full),ED50 ratio,[6],6.8
same,ED50 ratio,[7],0.8
same,ED50 ratio,[8],2
same,Selectivity ratio,[1],14.1
same,IC50 ratio,[2],1.05
same,ED50 ratio,[9],0.84
same,Selectivity ratio,[3],120
same,IC50 ratio,[4],120
same,ED50 ratio,[10],5.8
same,ED50 ratio,[11],0.47
same,ED50 ratio,[12],1.03
same,ED50 ratio,[13],11.1
same,IC50 ratio,[5],8.49
O=C1/C(=C\c2ccc(-c3ccc4ccccc4c3)cc2)C[C@@]2(O)C3Cc4ccc(O)c5c4C2(CCN3CC2CC2)[C@H]1O5 (stereo not given in full),Selectivity ratio,[1],3.5
same,IC50 ratio,[2],1.07
same,Selectivity ratio,[3],11.6
same,IC50 ratio,[4],11.6
same,IC50 ratio,[5],3.32
COc1ccc(/C=C2/C[C@@]3(O)C4Cc5ccc(O)c6c5C3(CCN4CC3CC3)[C@@H](O6)C2=O)cc1 (stereo not given in full),Selectivity ratio,[1],1.5
same,IC50 ratio,[2],0.92
same,Selectivity ratio,[3],5.5
same,IC50 ratio,[4],5.52
same,IC50 ratio,[5],3.75
Cc1ccc(/C=C2/C[C@@]3(O)C4Cc5ccc(O)c6c5C3(CCN4CC3CC3)[C@@H](O6)C2=O)cc1 (stereo not given in full),Selectivity ratio,[1],3.2
same,IC50 ratio,[2],2.45
same,Selectivity ratio,[3],9.1
same,IC50 ratio,[4],22.3
same,IC50 ratio,[5],7.05
O=C1/C(=C\c2ccccc2Cl)C[C@@]2(O)C3Cc4ccc(O)c5c4C2(CCN3CC2CC2)[C@H]1O5 (stereo not given in full),ED50 ratio,[6],7.2
same,ED50 ratio,[7],0.87
same,ED50 ratio,[8],3.7
same,Selectivity ratio,[1],130
same,IC50 ratio,[2],0.85
same,ED50 ratio,[14],0.53
same,ED50 ratio,[15],0.73
same,Selectivity ratio,[3],130
same,IC50 ratio,[4],130
same,ED50 ratio,[10],7.1
same,ED50 ratio,[13],11.4
same,ED50 ratio,[16],0.9
same,IC50 ratio,[5],1.34
O=C1/C(=C\c2cccc(F)c2)C[C@@]2(O)C3Cc4ccc(O)c5c4C2(CCN3CC2CC2)[C@H]1O5 (stereo not given in full),Selectivity ratio,[1],2.1
same,IC50 ratio,[2],1.26
same,Selectivity ratio,[3],12.9
same,IC50 ratio,[4],16.3
same,IC50 ratio,[5],7.83
O=C1/C(=C\c2ccccc2)C[C@@]2(O)[C@H]3Cc4ccc(O)c5c4[C@@]2(CCN3CC2CC2)[C@H]1O5,ED50 ratio,[6],9.6
same,Selectivity ratio,[1],2.7
same,IC50 ratio,[2],2
same,Selectivity ratio,[3],17.5
same,IC50 ratio,[4],35
same,ED50 ratio,[10],5.7
same,ED50 ratio,[13],16.8
same,ED50 ratio,[16],1.8
same,IC50 ratio,[5],13.1
O=C1/C(=C\c2ccc(-c3cccc4ccccc34)cc2)C[C@@]2(O)C3Cc4ccc(O)c5c4C2(CCN3CC2CC2)[C@H]1O5 (stereo not given in full),Selectivity ratio,[1],10.3
same,IC50 ratio,[2],1.85
same,Selectivity ratio,[3],6.9
same,IC50 ratio,[4],12.7
same,IC50 ratio,[5],1.23
O=C1/C(=C\c2ccc([N+](=O)[O-])cc2)C[C@@]2(O)C3Cc4ccc(O)c5c4C2(CCN3CC2CC2)[C@H]1O5 (stereo not given in full),Selectivity ratio,[1],0.4
same,IC50 ratio,[2],1.07
same,Selectivity ratio,[3],1.9
same,IC50 ratio,[4],1.9
same,IC50 ratio,[5],4.42
COc1cccc(/C=C2/C[C@@]3(O)C4Cc5ccc(O)c6c5C3(CCN4CC3CC3)[C@@H](O6)C2=O)c1 (stereo not given in full),Selectivity ratio,[1],2.8
same,IC50 ratio,[2],0.95
same,Selectivity ratio,[3],18
same,IC50 ratio,[4],18
same,IC50 ratio,[5],6.44
O=C1/C(=C\c2ccc(F)cc2)C[C@@]2(O)C3Cc4ccc(O)c5c4C2(CCN3CC2CC2)[C@H]1O5 (stereo not given in full),Selectivity ratio,[1],0.9
same,IC50 ratio,[2],1.86
same,Selectivity ratio,[3],1.1
same,IC50 ratio,[4],2.01
same,IC50 ratio,[5],2.23
O=C1/C(=C\c2ccccc2F)C[C@@]2(O)C3Cc4ccc(O)c5c4C2(CCN3CC2CC2)[C@H]1O5 (stereo not given in full),Selectivity ratio,[1],4.4
same,IC50 ratio,[2],1.65
same,Selectivity ratio,[3],10.3
same,IC50 ratio,[4],17
same,IC50 ratio,[5],3.86
O=C1/C(=C\c2cccc([N+](=O)[O-])c2)C[C@@]2(O)C3Cc4ccc(O)c5c4C2(CCN3CC2CC2)[C@H]1O5 (stereo not given in full),Selectivity ratio,[1],5.2
same,IC50 ratio,[2],0.5
same,Selectivity ratio,[3],5.2
same,IC50 ratio,[4],5.18
same,IC50 ratio,[5],1.15

# Source: ChEMBL document CHEMBL1131147, “7-Arylidenenaltrexones as selective delta1 opioid receptor antagonists” (J Med Chem, 1998)
